Sampled rows, rich in hits. Any-hit rate of the full collection: about 5.9%.
T cruzi growth-1 = T. cruzi intracellular proliferation inhibitors, primary screen, cell-based, beta-gal Tulahuen parasites, NIH3T3 host, luminescence. T. cruzi beta-gal in NIH3T3, GalScreen luminescence, 90 h. inhibition, % at 8.34 µM. actives 5.9% (n = 77,000). AID 624255, 2012;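 active = mean inhibition above about 93%, with at least 55% of replicates each passing it, limit read from the data, passing the limit was not always enough; inconclusive = only one of those two conditions holds; inactive = neither condition holds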
Pf Dd2 growth = P. falciparum Dd2 growth inhibitors, primary screen, SYBR Green fluorescence, single dose replicates; 72 h; stronger effect = lower value; activity change, % at 10 µM; actives 2.3% (n = 94,000); in the data active = activity change below about -80%; inconclusive = no clear call, values can overlap the other calls
IDH1 R132H inh = inhibitors of IDH1 R132H reductase, primary screen, biochemical, plate reader, single point; Isocitrate dehydrogenase [NADP] cytoplasmic (Homo sapiens), O75874; diaphorase/resazurin fluorescence, 60 min; inhibition, % at 10 µM; actives 0.18% (n = 70,000); in the data active = inhibition above about 34%; inconclusive = no clear call, values can overlap the other calls; inactive = below about 11%
Target sequence (O75874 whole entry R132H): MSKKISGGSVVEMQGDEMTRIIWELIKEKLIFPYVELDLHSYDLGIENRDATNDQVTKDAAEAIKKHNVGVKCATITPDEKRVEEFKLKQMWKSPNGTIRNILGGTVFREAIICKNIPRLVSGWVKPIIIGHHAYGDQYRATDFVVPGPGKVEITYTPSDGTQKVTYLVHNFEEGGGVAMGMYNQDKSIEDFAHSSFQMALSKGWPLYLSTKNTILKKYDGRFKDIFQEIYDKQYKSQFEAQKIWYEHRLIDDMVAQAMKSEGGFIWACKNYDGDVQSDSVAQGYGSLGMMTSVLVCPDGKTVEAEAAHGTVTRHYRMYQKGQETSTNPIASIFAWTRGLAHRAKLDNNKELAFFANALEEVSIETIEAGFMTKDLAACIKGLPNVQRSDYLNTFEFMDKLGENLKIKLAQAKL
GASC1 inh = inhibitors of GASC-1 (KDM4C) histone demethylase, primary screen, biochemical, single concentration HTS; inhibition, % at 12.5 µM; AID 720574, 2013; Lysine-specific demethylase 4C (Homo sapiens), Q9H3R0; GST-KDM4C 2-372, H3K9me3 peptide, LANCE TR-FRET; actives 0.15% (n = 96,000);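 active = mean replicate inhibition above about 25%, with at least 55% of replicates also reaching it, limit read from the data, passing the limit was not always enough; inconclusive = only one of those two conditions met; inactive = neither condition met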
Target sequence (Q9H3R0 2-372 limits assumed): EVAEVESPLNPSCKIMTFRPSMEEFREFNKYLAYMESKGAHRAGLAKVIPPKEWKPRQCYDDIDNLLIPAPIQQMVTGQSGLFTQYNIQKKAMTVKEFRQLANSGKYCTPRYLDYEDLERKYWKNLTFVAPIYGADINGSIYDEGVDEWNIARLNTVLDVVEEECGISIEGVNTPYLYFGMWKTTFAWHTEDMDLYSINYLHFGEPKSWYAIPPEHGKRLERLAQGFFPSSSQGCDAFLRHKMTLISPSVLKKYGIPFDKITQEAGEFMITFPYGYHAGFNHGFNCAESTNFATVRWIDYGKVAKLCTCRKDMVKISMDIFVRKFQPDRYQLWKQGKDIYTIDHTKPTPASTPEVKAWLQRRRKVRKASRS
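Test system – GST-tagged GASC-1 (JMJD2C) catalytic fragment, aa 2-372 · Medium – HEPES buffer, pH 7.5, plus ascorbate · Reagent – H3K9me3 peptide with Fe(II)/2OG · Compound – one test concentration per compound · Timing – 30 min reaction, 60 min detection, RT · Technique – TR-FRET with Eu antibody and ULight streptavidin, EDTA stop · Read-out basis – inhibition from TR-FRET ratio decrease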
T cruzi growth-2 = T. cruzi intracellular proliferation inhibitors, confirmation, cell-based, NIH3T3 host, beta-gal parasite, luminescence, cherry-pick; shares compounds with T cruzi growth-1; T. cruzi beta-gal in NIH3T3, GalScreen luminescence, 90 h; inhibition, % at 8.35 µM; actives 72% (n = 5,600); AID 651739, 2012;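 active = mean replicate inhibition above about 95% and at least 55% of replicates individually reaching it, limit read from the data; inconclusive = only one of the two criteria is met; inactive = neither criterion is met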
T cruzi growth-3 = inhibitors of intracellular T. cruzi replication, confirmation, NIH3T3 host cells, beta-gal parasites, cherry-pick, set 2 | shares compounds with T cruzi growth-1 | T. cruzi beta-gal in NIH3T3, GalScreen luminescence, 90 h | inhibition, % at 2.09 µM | actives 21% (n = 5,600) | AID 651740, 2012;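 active = mean inhibition above about 95%, with at least 55% of replicates also reaching it, limit read from the data; inconclusive = meets just one of the two conditions; inactive = meets neither condition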
NIH3T3 tox = cytotoxicity in mouse NIH/3T3 fibroblasts, confirmation, cytotoxicity control for T. cruzi proliferation inhibitor project, cell-based, cherry-pick, single point | shares compounds with T cruzi growth-1 | NIH/3T3 viability, CellTiter-Glo ATP luminescence, 90 h | cytotoxicity (signal decrease), % at 8.35 µM | actives 14% (n = 5,600) | AID 651742, 2012;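 active = mean signal decrease across replicates above about 35% based on untreated-well scatter, with enough replicates individually passing, limit read from the data; inconclusive = no rule stated though some were filed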
3T3 cytotox 2 = NIH/3T3 fibroblast cytotoxicity, confirmation, cytotoxicity control, cell-based, cherry-pick, single point, set 2; shares compounds with T cruzi growth-1; NIH/3T3 viability, CellTiter-Glo ATP luminescence, 90 h; inhibition, % at 24.9 µM; actives 56% (n = 5,600); AID 651744, 2012;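 active = mean loss of cell viability signal at or above a set limit, and enough replicates individually reaching it; inconclusive = meets only the mean limit or only the replicate share; inactive = meets neither condition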
Large screens that a line does not name were inactive (follow-up assays come after a bar, where shown).

C[C@H](CO)N1C[C@H](C)[C@@H](CN(C)C(=O)c2ccc(F)cc2)Oc2cc(C3=CCCCC3)ccc2S1(=O)=O	T cruzi growth-1 inconclusive | T cruzi growth-2 110 | T cruzi growth-3 inactive | NIH3T3 tox inactive | 3T3 cytotox 2 48
C[C@H](CO)N1C[C@H](C)[C@H](CN(C)S(=O)(=O)c2cccs2)Oc2ncc(-c3cc4ccccc4o3)cc2C1=O	T cruzi growth-1 123 | T cruzi growth-2 110 | T cruzi growth-3 inactive | NIH3T3 tox 35 | 3T3 cytotox 2 inactive
COc1ccc(NC(=O)c2ccc(N(C)S(=O)(=O)c3ccc(OC)c(OC)c3)cc2)c(OC)c1	none (no result: T cruzi growth-1, Pf Dd2 growth, GASC1 inh)
COc1ccccc1NC(=O)c1ccc(OC(C)C(=O)Nc2cc(Cl)ccc2C)cc1 (stereo not drawn)	none (no result: T cruzi growth-1, Pf Dd2 growth, GASC1 inh)
N#C[C@@H]1[C@@H](c2ccc(C#Cc3ccccc3F)cc2)[C@@H](CO)N1C(=O)C1CCCCC1	T cruzi growth-1 102 (no result: IDH1 R132H inh) | T cruzi growth-2 109 | T cruzi growth-3 inactive | NIH3T3 tox inactive | 3T3 cytotox 2 80
C[C@H](CO)N1C[C@H](C)[C@H](CN(C)Cc2cccnc2)Oc2cc(C#CCN(C)C)ccc2S1(=O)=O	T cruzi growth-1 91 | T cruzi growth-2 95 | T cruzi growth-3 inactive | NIH3T3 tox inactive | 3T3 cytotox 2 inconclusive
CC(C)(C)C1CCc2c(sc(NC(=O)CSc3n[nH]c(-c4ccco4)n3)c2C#N)C1 (stereo not drawn)	none (no result: T cruzi growth-1, Pf Dd2 growth, GASC1 inh)
COc1ccccc1C#Cc1ccc2c(c1)O[C@H](CN(C)Cc1ccccc1)[C@H](C)CN([C@@H](C)CO)S2(=O)=O	T cruzi growth-1 123 | T cruzi growth-2 105 | T cruzi growth-3 115 | NIH3T3 tox inactive | 3T3 cytotox 2 inactive
COc1ccc(NC(=O)CNC(=O)c2ccccc2C)cc1	none (no result: T cruzi growth-1, Pf Dd2 growth, GASC1 inh)
O=C(CCN1C(=O)c2cccc3cccc(c23)C1=O)N1CCN(c2ncccn2)CC1	none (no result: T cruzi growth-1, Pf Dd2 growth, GASC1 inh)
C[C@@H]1CN([C@H](C)CO)C(=O)c2cc(N(C)C)ccc2O[C@@H](C)CCCCO[C@H]1CN(C)S(C)(=O)=O	none (no result: IDH1 R132H inh)
Cc1ccc(S(=O)(=O)N(C)C[C@H]2Oc3cc(-c4cccc(F)c4)ccc3S(=O)(=O)N([C@@H](C)CO)C[C@H]2C)cc1	T cruzi growth-1 119 | T cruzi growth-2 103 | T cruzi growth-3 inconclusive | NIH3T3 tox inactive | 3T3 cytotox 2 49
Cn1c(CN2CCOCC2)nnc1SCC(=O)Nc1cc(C(F)(F)F)ccc1Cl	none (no result: T cruzi growth-1, Pf Dd2 growth, GASC1 inh)
COc1ccc(NC(=O)N(C)C[C@@H]2Oc3cc(-c4ccc(C)cc4)ccc3S(=O)(=O)N([C@H](C)CO)C[C@@H]2C)cc1	T cruzi growth-1 123, Pf Dd2 growth -90 | T cruzi growth-2 105 | T cruzi growth-3 inactive | NIH3T3 tox 47 | 3T3 cytotox 2 inactive
Cc1noc(C)c1NC(=O)Nc1ccc2c(c1)C(=O)N(C)[C@H]1CC[C@H](CC(=O)N[C@H]3CCN(Cc4ccccc4)C3)O[C@H]1CO2	T cruzi growth-1 106.0 (no result: IDH1 R132H inh) | T cruzi growth-2 inactive | T cruzi growth-3 inactive | NIH3T3 tox inactive | 3T3 cytotox 2 inactive
Cc1ccc(S(=O)(=O)N(C)C[C@H]2OCCCC[C@@H](C)Oc3ccc(NS(=O)(=O)c4cccs4)cc3C(=O)N([C@H](C)CO)C[C@H]2C)cc1	T cruzi growth-1 inconclusive (no result: IDH1 R132H inh) | T cruzi growth-2 inactive | T cruzi growth-3 inactive | NIH3T3 tox inactive | 3T3 cytotox 2 inactive
Cc1cc(C)cc(C(=O)N(C)C(Cc2ccc(-c3ccccc3)cc2)C(=O)NC(Cc2c[nH]c3ccccc23)C(=O)O)c1 (stereo not drawn)	none (no result: T cruzi growth-1, Pf Dd2 growth, GASC1 inh)
CCS(=O)(=O)N1CCCCN2[C@H](CO)[C@@H](c3ccc(-c4cccc(C#N)c4)cc3)[C@H]2C1	none (no result: IDH1 R132H inh)
C=C1[C@H](O)C[C@H]2[C@@H](/C=C(\C)C(=O)[C@@]3(O)C[C@H](C)[C@H](O)[C@@H]3[C@H]1O)C2(C)C	none (no result: T cruzi growth-1, Pf Dd2 growth, GASC1 inh)
Cc1ccc(S(=O)(=O)N(C)C[C@H]2OCCCC[C@@H](C)Oc3ccc(NC(=O)Nc4ccccc4)cc3C(=O)N([C@@H](C)CO)C[C@@H]2C)cc1	T cruzi growth-1 109, Pf Dd2 growth -83 (no result: IDH1 R132H inh) | T cruzi growth-2 109 | T cruzi growth-3 inactive | NIH3T3 tox inactive | 3T3 cytotox 2 35
COc1ccc(CN2CC3(CN(C(=O)c4ccccc4)C3)c3c([nH]c4cc(OC)ccc34)[C@@H]2CO)cc1	none (no result: T cruzi growth-1, IDH1 R132H inh)
C[C@@H]1CCCCO[C@@H](CN(C)S(=O)(=O)c2ccccc2)[C@@H](C)CN([C@@H](C)CO)C(=O)c2cc(NC(=O)Nc3ccccc3)ccc2O1	none (no result: GASC1 inh)
COc1ccc(S(=O)(=O)Nc2ccc3c(c2)C(=O)N([C@H](C)CO)C[C@@H](C)[C@@H](CN(C)C(=O)C2CCCCC2)OCCCC[C@@H](C)O3)cc1	none (no result: IDH1 R132H inh)
COCC(=O)NC[C@@H]1[C@H](c2ccc(C3=CCCC3)cc2)[C@@H](CO)N1C(C)=O	T cruzi growth-1 108 (no result: IDH1 R132H inh) | T cruzi growth-2 inactive | T cruzi growth-3 inactive | NIH3T3 tox inactive | 3T3 cytotox 2 inactive
CCS(=O)(=O)N1CCCCN2[C@@H](CO)[C@@H](c3ccc(-c4ccc(C#N)cc4)cc3)[C@@H]2C1	T cruzi growth-1 99 (no result: IDH1 R132H inh) | T cruzi growth-2 inactive | T cruzi growth-3 inactive | NIH3T3 tox inactive | 3T3 cytotox 2 39
C[C@H]1CCCCO[C@@H](CN(C)C(=O)Cc2ccccc2)[C@@H](C)CN([C@@H](C)CO)C(=O)c2cc(NS(=O)(=O)c3ccc(Cl)cc3)ccc2O1	T cruzi growth-1 101 (no result: IDH1 R132H inh) | T cruzi growth-2 109 | T cruzi growth-3 inactive | NIH3T3 tox inactive | 3T3 cytotox 2 inactive
C[C@H]1CN([C@@H](C)CO)S(=O)(=O)c2ccc(C#CC3CC3)cc2O[C@H]1CN(C)Cc1ccccc1	none
COCC(=O)NC[C@@H]1[C@H](c2ccc(C3=CCCC3)cc2)[C@H](CO)N1C(C)=O	T cruzi growth-1 116 (no result: IDH1 R132H inh) | T cruzi growth-2 96 | T cruzi growth-3 inactive | NIH3T3 tox inactive | 3T3 cytotox 2 inactive
CC12CCC3c4ccc(O)cc4CC(CCCCCCCCCS(=O)CCCC(F)(F)C(F)(F)F)C3C1CCC2O (stereo not drawn)	none (no result: T cruzi growth-1, Pf Dd2 growth, GASC1 inh)
C[C@@H]1CCCCO[C@H](CN(C)S(=O)(=O)c2ccccc2)[C@H](C)CN([C@@H](C)CO)C(=O)c2cc(NC(=O)Nc3ccccc3)ccc2O1	none
